Source: PubChem
PGC1a acetyl up: raises PGC1a acetylation signal in U2OS cells; activation, % at 15.6 µM; 350,000 tested, 0.21% active; U2OS PGC1a acetylation AlphaScreen, overnight;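 active = every replicate reaching activation of at least 50%, whatever the mean replicate activation; inconclusive = replicates that disagree or another doubt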;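 note: hits raise the AlphaScreen acetylation signal above neutral controls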
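Incubation: overnight compound treatment, 37 °C. System: U2OS cells transduced with flag-tagged PGC1a and GCN5 acetyltransferase. Detection: AlphaScreen lysate read. Compound: single-point compound dosing.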
G6PC hep suppr: PGC-1a acetylation activators affecting G6PC expression in hepatocytes | 240 tested, under 10 active | primary mouse hepatocytes, G6PC mRNA qPCR, forskolin | shares compounds with PGC1a acetyl up | G6PC suppression (normalized activity, % of positive control; higher = more suppression), % at 26 µM;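 active = dose curves showing G6PC suppression whose half-maximal dose is at most twice the top valid dose; inconclusive = flat curves with moderate negative activity, or unreliable fits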;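 note: G6PC expression relative to GAPDH housekeeping gene as delta delta Ct; 0% = median of neutral control wells and 100% = median of positive control wells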
Hep PCK1 suppr: PGC-1a acetylation activators affecting PCK1 expression in hepatocytes; shares compounds with PGC1a acetyl up; PCK1 expression decrease, unspecified at 26 µM; primary mouse hepatocytes, PCK1 mRNA qPCR, forskolin-stimulated; 230 tested, under 10 active;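 active = compounds lowering PCK1 expression whose fitted half-maximal concentration is at most twice the top tested dose; inconclusive = flat fit with moderate opposite-direction effect, or poor fit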;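 note: values are delta delta Ct of PCK1 relative to GAPDH; higher delta delta Ct means lower PCK1 expression so positive values indicate hits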
Hep PGC-1a down: hepatocyte PGC-1a expression change via PGC-1a acetylation activation; max activity (PGC-1a expression decrease), %; 240 tested, under 10 active; shares compounds with PGC1a acetyl up; primary mouse hepatocytes, PGC-1a mRNA qPCR, forskolin; top dose 26 µM; AID 743467;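 active = compound lowering PGC-1a expression with fitted half-maximal concentration at most twice its top tested dose; inconclusive = flat curve with moderate opposite-direction effect, or poor fit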;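 note: 0% = neutral control wells median and 100% = positive control wells median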
* hit, by the source's call; ? = inconclusive; . = not tested or not shown; [ ] = dose if it differs, or a comment. These entries were drawn from the full list.

SMILES	PGC1a acetyl up	G6PC hep suppr	Hep PCK1 suppr	Hep PGC-1a down
C=C[C@H]1CN2CCC1C[C@H]2[C@H](O)c1ccnc2ccc(OC)cc12 (stereo partly specified)	-48	.	.	.
CCC(=O)Nc1ccnc(-c2cccnc2)n1	-42	.	.	.
Fc1ccc(-c2nn3c(C4COc5ccccc5O4)nnc3s2)cc1 (stereo unspecified)	55*	39	-36	79
Cc1[nH]c(=O)[nH]c(=O)c1S(=O)(=O)Nc1ccc(F)c(Cl)c1	-47	.	.	.
COc1cc(C)c(CN2CCN(S(=O)(=O)c3ccc(Cl)s3)CC2)cc1OC	79*	66	91	?
C[C@@H]1CN([C@@H](C)CO)C(=O)c2c(c3ccccc3n2C)-c2ccccc2CO[C@@H]1CN(C)C(=O)Nc1ccc(F)cc1	?	-2[23.5 µM]	42[23.5 µM]	32
Cc1sc(NC(=O)c2cccs2)nc1-c1ccccc1	80*	.	3.4	22
COc1ccc2c(-c3ccccc3)cc(=O)[nH]c2c1	-42	.	.	.
CCOCCOC(=O)C(C)Oc1ccc(Oc2nc(Cl)ccc2Cl)cc1 (stereo unspecified)	-88	.	.	.
O=C(NCc1ccc(Cl)cc1)C1CCC(CNc2c(N3CCCC3)c(=O)c2=O)CC1 (stereo unspecified)	-43	7	43	44
O=C(c1ccc(F)cc1)N(C(=O)c1ccc(F)cc1)c1ncccn1	-43	.	.	.
N#Cc1ccc(C(=O)CSc2nnc(-c3ccc(C(F)(F)F)cn3)s2)cc1	-47	.	.	.
CC(=O)c1ccc(NC(=O)CSCC(=O)Nc2ccc3ccccc3c2)cc1	-56	.	.	.
CCn1c(C(C)NC(=O)c2ccccc2C)n[nH]c1=S (stereo unspecified)	-50	.	.	.
COc1ccc(N(C(=O)c2snc(C(N)=O)c2N)C(C(=O)NC2CCCCC2)c2ccc(F)cc2)c(OC)c1 (stereo unspecified)	?	-20[8 µM]	119	72
COc1ccc(OC)c(CNS(=O)(=O)c2cc(-c3cc(C)no3)ccc2OC)c1	-51	.	.	.
C[C@@H]1CN([C@H](C)CO)C(=O)c2c(c3ccccc3n2C)-c2ccccc2CO[C@@H]1CN(C)C(=O)Nc1cccc(C(F)(F)F)c1	68*	112	196	157
O=C(NCc1ccccc1)C1Cc2c(-c3ccc(Cl)cc3)ccnc2O1 (stereo unspecified)	69*	214	-2.3	63
Cc1ccc(NC(=O)CN2CCC(NC(=O)Cc3ccccc3)CC2)c(C)c1	141*	23	14	38
O=c1cc(CSc2ccccn2)[nH]c(=O)[nH]1	-44	.	.	.
CCOCCCNC(=O)c1ccccc1SC	-46	.	.	.
O=C(N/N=C/C(Br)=C/c1ccccc1)c1cc(-c2ccco2)[nH]n1	143*	.	.	.
S=c1nc[nH]c2c1cnn2Cc1ccccc1	-45	.	.	.
COC(=O)[C@H](Cc1ccccc1)N(C)S(=O)(=O)c1cccc(S(=O)(=O)N(C)[C@@H](Cc2ccccc2)C(=O)OC)c1	?	-83	.	?
CCCCCSc1nnc(C)c(=O)[nH]1	-91	.	.	.
SMILES	PGC1a acetyl up	G6PC hep suppr	Hep PCK1 suppr	Hep PGC-1a down
O=C(C[C@H]1CC[C@H](NC(=O)C2CCC2)[C@@H](CO)O1)NCC1CC1	-57	.	.	.
O=C(C1CCC1)N1CCN(S(=O)(=O)c2ccccc2)CC1	?	11	1.2	118
Cc1noc(C)c1S(=O)(=O)Nc1ccc2c(c1)C(=O)N([C@H](C)CO)C[C@@H](C)[C@@H](CN(C)S(=O)(=O)c1cccs1)OCCCC[C@H](C)O2	-51	.	.	.
COc1cc(NS(=O)(=O)c2ccc(N)cc2)nc(OC)n1	-57	.	.	.
Cc1cc(C(F)(F)F)n(-c2nc(C(=O)NNS(=O)(=O)c3ccccc3[N+](=O)[O-])cs2)n1	-110	.	.	.
CCc1nccn1S(=O)(=O)c1cc(C)c(OC)cc1C	-50	.	.	.
COc1cc(NC(=O)CCN2CCN(C)CC2)cc(OC)c1	-50	.	.	.
COc1ccc(OC)c(CN2CCN(C(=O)c3ccc(NS(=O)(=O)c4cccc([N+](=O)[O-])c4)cc3)CC2)c1	-40	.	.	.
CCOC(=O)c1ccccc1NS(=O)(=O)c1ccc(OCC)cc1	?	17	50	70
COC(=O)C1=CN(Cc2ccc(OC)c(OC)c2)C=C(C(=O)OC)C1c1cccc(O)c1	-74	.	.	.
CCOC(=O)Cn1cc(/C=C(/C#N)C(=O)NC(C)C)c2ccccc21	-49	.	.	.
N#Cc1ccccc1COC(=O)c1ccc2c(c1)OCCO2	?	-9	11	-16
CCOCCn1c(CN(Cc2ccccc2)Cc2ccccc2)nc2c1c(=O)[nH]c(=O)n2C	?	-12	0.24	38
CC(C)C#Cc1cnc2c(c1)C(=O)N([C@@H](C)CO)C[C@@H](C)[C@@H](CN(C)C(=O)c1ccccn1)O2	-44	.	.	.
C=C[C@H]1C(C(=O)OCC)=CC[C@@H](c2ccccc2)N1S(=O)(=O)c1ccc(C)cc1	?	-62	?	57
O=C(c1ccc(Cl)cc1)C(Cn1cncn1)C(Sc1ccccc1)c1ccccc1 (stereo unspecified)	-61	.	.	.
C[C@@H]1CN([C@H](C)CO)C(=O)CCCn2nncc2CO[C@H]1CN(C)S(=O)(=O)c1cn(C)cn1	-105	.	.	.
CC(=O)c1cccc(-c2ccnc3c2CC(C(=O)NCc2ccco2)O3)c1 (stereo unspecified)	52*	.	.	.
Cc1cc(C)c2oc(C(=O)N(Cc3ccccc3)c3ccccn3)cc(=O)c2c1	-46	.	.	.
C[C@H](CO)N1C[C@H](C)[C@H](CN(C)Cc2ccc(C(=O)Nc3ccccc3N)cc2)Oc2c(NC(=O)c3ccncc3)cccc2C1=O	-52	.	.	.
O=C(c1cccc(N2C(=O)C3C4C=CC(C4)C3C2=O)c1)N1CCCc2ccccc21 (stereo unspecified)	-42	.	.	.
Cc1cc(C(=O)NNS(=O)(=O)c2ccc(F)cc2)nn1C(C)(C)C	456*	.	-0.84	10
O=C(CCn1nnc2ccccc21)Nc1nnc(Cc2ccccc2)s1	63*	-50	.	?
C=C1C(=O)[C@]23C[C@H]1CCC2[C@]1(C)CCC[C@@](C)(C(=O)O)C1C[C@@H]3O (stereo partly specified)	-47	.	.	.
C[C@H]1CN([C@@H](C)CO)S(=O)(=O)c2ccc(C3=CCCC3)cc2O[C@@H]1CN(C)C	-59	.	.	.
SMILES	PGC1a acetyl up	G6PC hep suppr	Hep PCK1 suppr	Hep PGC-1a down
COc1cccc(C(=O)CSc2nnc(CNS(=O)(=O)c3ccc(C)cc3)n2C)c1	-89	.	.	.
O=C(CN1CCC(n2cnc3cccnc32)CC1)NCc1cccs1	.	17	30	38
COC(=O)C(Nc1ccccc1Cl)(c1cc(C)c(O)c(C)c1)C(F)(F)F (stereo unspecified)	69*	30	19[8 µM]	?
CCOC(=O)C1=C(CNCc2ccc(C)cc2)NC(=O)NC1c1cc(C)ccc1C (stereo unspecified)	-50	.	.	.
O=C(O)C1CCCN1S(=O)(=O)c1ccc(Br)s1 (stereo unspecified) (tested in a mixture with another compound)	-42	.	.	.
CCOC(=O)c1c(C)n(C)c2cc(Br)c(O)c(O)c12	-47	.	.	.
O=C1C(Nc2ccccc2)=C/C(=N/S(=O)(=O)c2cccs2)c2ccccc21	-59	.	.	.
O=C1C=CC2(C=C1)O[C@H](Cc1ccccc1)[C@@H](Cc1ccccc1)O2	-41	.	.	.
Cc1ccc2c(CN(Cc3ccccc3)Cc3ccccc3)cc(=O)oc2c1	?	.	62	75
CCn1c(SC/C=C/c2ccccc2)nnc1-c1cccs1	-50	109	59	154
